PostGolgi yeast – growth inhibition of a yeast mutant, post-Golgi transport screen | post-Golgi transport phenotypic cell assay | inhibition, % at 10 µM | 98,000 compounds, 0.9% hits | AID 739;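 note: yeast cells grown in 1536-well plates; yeast grown about 18 h at 30C before absorbance read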
Yeast lifespan up – extends the lifespan of yeast; S. cerevisiae growth with nicotinamide, OD615; deaD strain in restrictive glucose medium; inhibition of the nicotinamide effect, % at 10 µM; AID 775; 130,000 compounds, 0.68% hits;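 active = inhibition above a set limit, placed 3 SD over the median of all compounds, cut at about 26% in these data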
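Material: Modified budding yeast, DeaD strain | Medium: Restrictive glucose medium | Probe or stimulus: 1.5 mM nicotinamide | Dosing: Single dose 10 µM compound, 0.25% DMSO | Times: 48 h at 30 °C | Technique: OD615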
Yeast growth inh – chemicals that inhibit yeast BB579 growth in restrictive medium (lifespan-shortening candidates). inhibition, % at 10 µM. 140,000 compounds, 0.51% hits. S. cerevisiae BB579 growth, OD615, 48 h;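 active = inhibition above a set limit, 3 SD over the mean compound inhibition, cut at about 44% in these data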
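Test system: S. cerevisiae DeaD strain BB579 yeast; Medium: restrictive CSMM-D medium; Compound: one dose, 10 µM compound with 0.25% DMSO; Incubation: 4 h cell preincubation, 48 h compound exposure, 30 °C humidified; Signal: OD at 615 nm; Benchmarks: amphotericin B at 10 µg/mL as positive control.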
PostGolgi ctrl – inhibits growth of the yeast control strain; efflux-deficient yeast background strain, growth absorbance A615, 16 h; 98,000 compounds, 5% hits; inhibition, % at 10 µM
Numbers stand for hits. The entries come from a sample that favours hits as a whole. Cut-off read from the data, not from the text of the source, unless noted: active = inhibition above about 30%; inactive = the rest.

What do the screens show for `COC(=O)c1ccc(NC(=O)c2cn(-c3ccccc3)nc2-c2ccncc2)cc1`?
PostGolgi yeast: 72; Yeast lifespan up: inactive; Yeast growth inh: inactive; PostGolgi ctrl: 32

Results for Cc1ccc(-c2cccc(OC(=O)c3ccccc3F)c2)cc1 ?
PostGolgi yeast: inactive; Yeast lifespan up: inactive; Yeast growth inh: inactive; PostGolgi ctrl: inactive

What do the screens show for `Cc1cc2cc(C=C(C#N)C#N)c(Cl)nc2cc1C`?
Yeast lifespan up: 32; Yeast growth inh: inactive

Results for CC1=CC(C)=Nc2ccccc2N1 ?
PostGolgi yeast: inactive; Yeast lifespan up: inactive; Yeast growth inh: inactive; PostGolgi ctrl: inactive

Results for COc1ccc(NC(C)C(=O)Nc2ccc(C#N)cc2)cc1Cl (configuration not stated) ?
PostGolgi yeast: inactive; Yeast lifespan up: inactive; Yeast growth inh: inactive; PostGolgi ctrl: inactive

How did CSC(=O)CC(=O)NC(=O)c1ccccc1 do in these assays?
PostGolgi yeast: inactive; Yeast lifespan up: inactive; Yeast growth inh: inactive; PostGolgi ctrl: inactive

How did COc1ccc(OC)c(C(=O)c2ccc(C(=O)Nc3cccc4ccccc34)cc2)c1 do in these assays?
Yeast lifespan up: inactive; Yeast growth inh: inactive

Results for CNc1nc(-c2ccccn2)nnc1-c1ccccc1 ?
PostGolgi yeast: inactive; Yeast lifespan up: inactive; Yeast growth inh: inactive; PostGolgi ctrl: inactive

How did CC(=O)Nc1ccc(NC(=O)C(Cc2ccccc2)NC(=O)C2CCC(C)CC2)cc1 (configuration not stated) do in these assays?
Yeast lifespan up: inactive; Yeast growth inh: inactive

What do the screens show for `C/C=C/c1c(F)c(F)c(Oc2ccc(C(=O)O)cc2)c(F)c1F`?
PostGolgi yeast: inactive; Yeast lifespan up: inactive; Yeast growth inh: inactive; PostGolgi ctrl: inactive

How did CCN(C(=O)CSc1nnc(Cn2nnc3ccccc32)o1)c1nc(-c2ccccc2)cs1 do in these assays?
PostGolgi yeast: inactive; Yeast lifespan up: inactive; Yeast growth inh: inactive; PostGolgi ctrl: 35.1

How did Fc1ccc(-c2noc(C3CCN(Cc4cccnc4)CC3)n2)cc1 do in these assays?
PostGolgi yeast: 84.0; Yeast lifespan up: inactive; Yeast growth inh: inactive; PostGolgi ctrl: 34.8

Results for COc1ccc(-n2c(-c3cccc(OC)c3)nc(=S)c3c2CCCC3)cc1 ?
PostGolgi yeast: inactive; Yeast lifespan up: inactive; Yeast growth inh: inactive; PostGolgi ctrl: inactive

What do the screens show for `O=C(Nc1nnc(-c2ccc(F)cc2)o1)c1cc(Cl)sc1Cl`?
Yeast lifespan up: inactive; Yeast growth inh: 66.1

What do the screens show for `Cc1ccc(SCC(=O)N(Cc2nc(-c3ccccc3)no2)C(C)C)cc1`?
PostGolgi yeast: inactive; Yeast lifespan up: inactive; Yeast growth inh: inactive; PostGolgi ctrl: 30

How did CCN(CC)Cc1c(O)c(Cl)cc2c(C)c(C)c(=O)oc12 do in these assays?
PostGolgi yeast: inactive; Yeast lifespan up: 88; Yeast growth inh: inactive; PostGolgi ctrl: inactive

Results for C/C(CC1CC2=C(CC1(C)C)C(C)(C)CCC2)=N\NC(N)=S (configuration not stated) ?
PostGolgi yeast: 104; Yeast lifespan up: inactive; Yeast growth inh: inactive; PostGolgi ctrl: 80

How did CN1C(=O)OC(C)(CCc2ccccc2)C1(C)O (configuration not stated) do in these assays?
PostGolgi yeast: inactive; Yeast lifespan up: inactive; Yeast growth inh: inactive; PostGolgi ctrl: inactive

Results for CCOP(=O)(c1ccc(N(C)C)cc1)C(O)c1ccc(Cl)cc1 (configuration not stated) ?
PostGolgi yeast: inactive; Yeast lifespan up: inactive; Yeast growth inh: inactive; PostGolgi ctrl: inactive

How did NC(=O)c1cc(Br)cc2c3c([nH]c12)CCCC3 do in these assays?
PostGolgi yeast: inactive; Yeast lifespan up: inactive; Yeast growth inh: inactive; PostGolgi ctrl: 78

How did O=C(N1CCN(Cc2ccccc2)CC1)C12CC3CC(CC(C3)C1)C2 do in these assays?
PostGolgi yeast: inactive; Yeast lifespan up: inactive; Yeast growth inh: inactive; PostGolgi ctrl: inactive

How did COc1ccc(C(=O)n2c(-c3ccco3)nc3ccccc32)cc1 do in these assays?
PostGolgi yeast: inactive; Yeast lifespan up: inactive; Yeast growth inh: inactive; PostGolgi ctrl: 33

Results for Cc1ccc(-c2cc(C(F)F)nc(NCC3CCCO3)n2)cc1 (configuration not stated) ?
PostGolgi yeast: inactive; Yeast lifespan up: inactive; Yeast growth inh: inactive; PostGolgi ctrl: 32.0

What do the screens show for `N#Cc1c(Cl)c(Cl)c2nnc(-c3ccc(Br)cc3)n2c1Cl`?
PostGolgi yeast: inactive; Yeast lifespan up: inactive; Yeast growth inh: inactive; PostGolgi ctrl: inactive

Results for O=C(NCC1COc2ccccc2O1)c1ccc(Cl)cc1 (configuration not stated) ?
PostGolgi yeast: 58; Yeast lifespan up: inactive; Yeast growth inh: inactive; PostGolgi ctrl: inactive

What do the screens show for `Cc1cc(=O)oc2c(CN3CCCCC3)c(O)c(Cl)cc12`?
PostGolgi yeast: 38; Yeast lifespan up: inactive; Yeast growth inh: inactive; PostGolgi ctrl: inactive

How did CC(Oc1ncnc2ccccc12)C(=O)Nc1cccc(S(=O)(=O)N2CCOCC2)c1 (configuration not stated) do in these assays?
Yeast lifespan up: inactive; Yeast growth inh: inactive

Screens as filed in PubChem BioAssay.
